Experiments:
Format in all cases: cell-based
[1] = target: T1, Large neutral amino acids transporter small subunit 1 (Homo sapiens, UniProt Q01650); assay: Cis-inhibition of human LAT1 expressed in TREx HEK293 cells at 200 uM assessed as inhibition of [3H]-gabapentin uptake preincubated for 3 mins at 37 degC followed by washing with choline buffer and measured after 3 hrs by scintillation counting analysis relative to BCH
[2] = target: T1, Large neutral amino acids transporter small subunit 1; assay: Trans-stimulation of human LAT1 expressed in TREx HEK293 cells assessed as induction of [3H]-gabapentin efflux at 200 uM after 3 mins by scintillation counting analysis relative to L-phenylalanine
Summary of the method: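 [³H]-gabapentin-preloaded HEK-hLAT1 cells (inducible) were treated with compound at 200 μM. Efflux rate was taken at 3 min and expressed as % of the rate induced by L-phenylalanine, averaged over seven experiments. At least triplicate, 24-well poly-D plates.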

[3] = target: T1, Large neutral amino acids transporter small subunit 1; assay: Cis-inhibition of human LAT1 expressed in TREx HEK293 cells assessed as inhibition of [3H]-gabapentin uptake preincubated for 3 mins at 37 degC followed by washing with choline buffer and measured after 3 hrs by scintillation counting analysis
Summary of the method: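 Inducible hLAT1 HEK cells in 24-well poly-D plates, pH 7.4. Cells were exposed to [³H]-gabapentin (6 nM) plus test compound at 0.1–500 μM. […] Run at least in triplicate.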

[4] = target: T1, Large neutral amino acids transporter small subunit 1; assay: Trans-stimulation of human LAT1 expressed in TREx HEK293 cells assessed as induction of [3H]-gabapentin efflux at 200 uM after 3 mins by scintillation counting analysis
Summary of the method: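 HEK cells with inducible hLAT1 were preloaded with [³H]-gabapentin, then exposed to test compound at 200 μM. Efflux rate (fmol/min) was calculated 3 min after compound addition. Data from at least triplicate wells in 24-well poly-D plates.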

T1 sequence (Q01650 whole entry): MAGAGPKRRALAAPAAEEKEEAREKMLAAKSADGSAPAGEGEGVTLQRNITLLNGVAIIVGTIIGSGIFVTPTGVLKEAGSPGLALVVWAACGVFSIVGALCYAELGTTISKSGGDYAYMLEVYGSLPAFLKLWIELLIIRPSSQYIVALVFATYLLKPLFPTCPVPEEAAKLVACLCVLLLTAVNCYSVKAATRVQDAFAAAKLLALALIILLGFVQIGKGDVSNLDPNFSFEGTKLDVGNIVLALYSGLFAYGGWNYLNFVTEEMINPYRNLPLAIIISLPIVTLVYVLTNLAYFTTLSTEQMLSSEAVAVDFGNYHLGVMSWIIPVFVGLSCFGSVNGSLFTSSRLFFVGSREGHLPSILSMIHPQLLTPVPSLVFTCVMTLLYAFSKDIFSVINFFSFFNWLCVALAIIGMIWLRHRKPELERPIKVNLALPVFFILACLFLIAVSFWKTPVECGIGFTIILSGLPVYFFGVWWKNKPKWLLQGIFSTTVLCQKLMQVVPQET

Row | inhibition [1] | Activity [2] | IC50 [3] | Activity [4] | SMILES
1 | – | 43% | – | – | N[C@@H](Cc1cn(Cc2ccccc2)nn1)C(=O)O
2 | 59% | 100% | 340 µM | – | N[C@@H](Cn1nnc2ccccc21)C(=O)O
3 | 14% | 57% | > 1000 µM | – | N[C@@H](Cn1cc(CO)nn1)C(=O)O
4 | 13% | 37% | > 1000 µM | – | N[C@@H](Cn1cc(-c2ccccc2)nn1)C(=O)O
5 | -6% | 49% | – | – | N[C@@H](Cn1cc(Cc2ccccc2)nn1)C(=O)O

The next lines start with the compound.

Row | SMILES | inhibition [1] | Activity [2] | IC50 [3] | Activity [4]
6 | Cn1cc(C[C@H](N)C(=O)O)nn1 | 20% | 63% | > 1000 µM | –
7 | Cc1cn(C[C@H](N)C(=O)O)nn1 | 38% | 70% | 440 µM | –
8 | N[C@@H](Cn1ccnn1)C(=O)O | 58% | 82% | 160 µM | –
9 | N[C@@H](Cc1c[nH]cn1)C(=O)O [HISTIDINE] | – | – | 110 µM | –
10 | N[C@@H](Cc1ccccc1)C(=O)O | – | – | – | 2.7 fmol/min

— ChEMBL document CHEMBL4385624, “l-Type amino acid transporter 1 activity of 1,2,3-triazolyl analogs of l-histidine and l-tryptophan” (Bioorg Med Chem Lett, 2019)
